Tests used:
[1] = Half life in CD1 mouse at 30 mg/kg, ip; type: ADME, organism-based; design: dose 30 mg/kg, route intraperitoneal; conditions: in vivo
Summary of the method: (§1)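 Mouse PK: single 30 mg/kg dose given IP as a Methocel suspension. Cmax, total AUC and t1/2 were taken from plasma exposure after dosing.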

[2] = Cmax in CD1 mouse at 30 mg/kg, ip; type: ADME, organism-based; design: dose 30 mg/kg, route intraperitoneal; conditions: in vivo; summary of the method: as §1
Liver microsome [3] = experiment: Stability in rat liver microsomes assessed as compound remaining; type: ADME
Liver = experiment: Stability in mouse liver microsomes assessed as compound remaining; type: ADME
[4] = Apparent permeability from basolateral to apical side of human Caco2 cells; type: ADME, cell-based; conditions: Caco-2
[5] = Aqueous solubility of the compound at pH 6; type: physicochemical
[6] = Apparent permeability from apical to basolateral side of human Caco2 cells; type: ADME, cell-based; conditions: Caco-2
[7] = Permeability of the compound by PAMPA; type: physicochemical; conditions: read-out: permeability
Liver microsome [8] = experiment: Stability in human liver microsomes assessed as compound remaining; type: ADME
[9] = Aqueous solubility of the compound at pH 1; type: physicochemical
[10] = AUC (total) in CD1 mouse at 30 mg/kg, ip; type: ADME, organism-based; design: dose 30 mg/kg, route intraperitoneal; conditions: plasma; summary of the method: as §1
[11] = target: Tyrosine-protein kinase BTK (Homo sapiens, UniProt Q06187); experiment: Inhibition of full length human wild type his-tagged BTK expressed in Sf9 cells using biotinylated peptide as substrate after 1 hr by Fluorescence assay
[12] = Selectivity ratio of IC50 for ITK (unknown origin) to IC50 for full length human wild type his-tagged BTK expressed in Sf9 cells
[13] = Selectivity ratio of IC50 for Flt3 (unknown origin) to IC50 for full length human wild type his-tagged BTK expressed in Sf9 cells
[14] = Selectivity ratio of IC50 for JAK2 (unknown origin) to IC50 for full length human wild type his-tagged BTK expressed in Sf9 cells

Sequence of Tyrosine-protein kinase BTK (Q06187 whole entry): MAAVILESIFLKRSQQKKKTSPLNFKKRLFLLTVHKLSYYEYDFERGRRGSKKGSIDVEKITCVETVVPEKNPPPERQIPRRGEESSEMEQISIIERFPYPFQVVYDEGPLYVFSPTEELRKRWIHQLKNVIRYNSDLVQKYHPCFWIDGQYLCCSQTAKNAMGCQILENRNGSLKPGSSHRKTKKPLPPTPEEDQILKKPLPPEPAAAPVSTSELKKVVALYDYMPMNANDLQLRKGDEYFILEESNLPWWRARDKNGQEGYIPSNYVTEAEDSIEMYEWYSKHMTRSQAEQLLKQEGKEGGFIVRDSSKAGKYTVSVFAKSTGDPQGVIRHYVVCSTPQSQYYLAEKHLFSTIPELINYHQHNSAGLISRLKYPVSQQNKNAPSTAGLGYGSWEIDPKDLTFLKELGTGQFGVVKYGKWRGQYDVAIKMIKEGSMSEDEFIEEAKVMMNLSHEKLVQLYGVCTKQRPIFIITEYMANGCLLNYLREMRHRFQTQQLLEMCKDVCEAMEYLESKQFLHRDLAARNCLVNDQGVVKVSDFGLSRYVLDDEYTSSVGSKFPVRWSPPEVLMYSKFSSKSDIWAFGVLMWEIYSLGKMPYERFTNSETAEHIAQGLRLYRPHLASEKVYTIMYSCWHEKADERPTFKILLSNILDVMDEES

Cc1c(NC(=O)c2ccc(C(C)(C)C)cc2)cccc1-c1nc(Nc2ccc(C(=O)N3CCOCC3)cc2)c2nc[nH]c2n1
half-life [1]: 4.3 h
Cmax [2]: 3.8 µM
Stability (Liver microsome [3]): 36%
Stability (Liver): 68%
Papp B→A [4]: < 1.5 ×10⁻⁶ cm/s
solubility [5]: < 1 µg/mL
Papp A→B [6]: < 1.5 ×10⁻⁶ cm/s
Papp [7]: 40.3 ×10⁻⁶ cm/s
Stability (Liver microsome [8]): 14%
solubility [9]: < 1 µg/mL
AUC [10]: 32.5 µM·h

Cn1cnc2c(Nc3ccc(C(=O)N4CCOCC4)cc3)nc(-c3cccc(NC(=O)c4ccc(C(C)(C)C)cc4)c3)cc21
IC50 [11]: 0.15 µM

CC(C)(C)c1ccc(C(=O)Nc2cccc(-c3nc(Nc4ccc(C(=O)N5CCOCC5)cc4)c4cccn4n3)c2)cc1
IC50 [11]: > 50 µM

CC(C)(C)c1ccc(C(=O)Nc2cccc(-c3nccc(Nc4ccc(C(=O)N5CCOCC5)cc4)n3)c2)cc1
IC50 [11]: > 50 µM

Cc1c(NC(=O)c2ccc(C(C)(C)C)cc2)cccc1-c1nc(Nc2ccc(C(=O)N3CCOCC3)cc2)c2ncn(CCCc3ccccc3)c2n1
Ratio IC50 [12]: 1
IC50 [11]: > 50 µM
Ratio IC50 [13]: 0.1
Ratio IC50 [14]: 1
